# Source: PubChem BioAssay (several laboratories)
# mHtt clearance = mutant huntingtin protein clearance. HeLa Exon1htt(103Q)mCFP, aggregate imaging; zero = plate's median compound well. inhibition, % at 1.5 µM. actives 0.42% (n = 47,000). AID 853;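 active = inhibition of aggregate fluorescence above about 70%, also judged a hit by eye on the cell image, limit read from the data, passing the limit was not always enough; inconclusive = no rule stated for this call; inactive = not judged a hit on image review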;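 also: cells exposed to compound for three days before fixation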
# M1 antagonist = antagonists of rat M1 muscarinic receptor | CHO-M1 cells, Fluo-4 calcium, ACh EC80 antagonist mode; hits give low values | actives 3.4% (n = 64,000) | B-score at 10 µM | AID 628 | P08482;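 active = calcium fluorescence response, raw or row-and-column corrected B-score, differing from the plate sample mean either way at a set confidence level, mostly lower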
# M1 agonist = M1 muscarinic receptor agonism; actives 3% (n = 64,000); B-score at 10 µM; CHO-M1 cells, Fluo-4 calcium fluorescence, agonist mode; hits give high values;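 active = fluorescence rise, raw or as B-score row- and column-corrected plate score, outside the 99.7% band of its plate's samples, either direction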
# HEK293 NFkB inh = inhibitors of the PMA/ionomycin-induced NF-kB reporter in HEK293 cells. actives 0.21% (n = 62,000). HEK-293 NF-kB luciferase reporter, luminescence. inhibition, % at 3 µM;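 active = inhibition above the mean of all tested compounds plus 3 SD, cut at about 40% in these data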;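 also: 0% = stimulated DMSO wells and 100% = 10 µM reference inhibitor 5653914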
#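 Signal: luciferase luminescence; Material: HEK-293 cells with stable firefly luciferase reporter driven by four HIV NF-kB elements; Probe or stimulus: PMA with ionomycin; Replication: tested once; Times: 1 h compound pretreatment, then 16 h stimulation at 37 °C, 5% CO2; Benchmarks: DMSO and 10 µM reference inhibitor; Evaluation: per-plate % inhibition versus controls.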
# D1 mod = D1 dopamine receptor (human) allosteric modulation; P21728; HEK293 D1, CRE-luciferase, dopamine EC30 potentiation; actives deviate in either direction; B-score at 10 µM; actives 5.9% (n = 58,000);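 active = luminescence count or its row- and column-corrected plate score outside the 99.7% band of the plate's sample wells, on either side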
# Target sequence (P21728 whole entry, looked up): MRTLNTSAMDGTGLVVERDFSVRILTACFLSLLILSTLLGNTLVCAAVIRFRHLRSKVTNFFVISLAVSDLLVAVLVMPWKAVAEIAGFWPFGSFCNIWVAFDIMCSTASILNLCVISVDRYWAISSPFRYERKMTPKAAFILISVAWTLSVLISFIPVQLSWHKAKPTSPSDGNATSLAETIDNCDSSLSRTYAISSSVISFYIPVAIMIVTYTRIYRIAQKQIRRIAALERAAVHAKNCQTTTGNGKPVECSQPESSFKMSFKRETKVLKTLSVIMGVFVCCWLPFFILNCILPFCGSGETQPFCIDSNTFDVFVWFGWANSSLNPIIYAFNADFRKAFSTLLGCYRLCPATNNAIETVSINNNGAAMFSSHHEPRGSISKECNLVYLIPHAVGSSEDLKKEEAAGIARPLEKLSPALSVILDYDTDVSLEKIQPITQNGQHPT
# Jurkat viability = cytotoxic compounds reducing Jurkat cell viability | Jurkat E6.1 viability, ATP luminescence, 48 h | inhibition, % at 4 µM | actives 1.2% (n = 56,000);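 active = inhibition above the mean inhibition of all tested compounds plus 3 SD, cut at about 28% in these data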
# M1 ag confirm = confirmation of rat M1 muscarinic receptor agonists. fluorescence change (max-min) at 10 µM. CHO-M1 cells, Fluo-4 calcium fluorescence, agonist mode; actives lie on both sides. actives 19% (n = 1,700). shares compounds with M1 agonist;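 active = fluorescence change differs from the solvent-only DMSO control mean at a set confidence level in both duplicate runs; inconclusive = differs from solvent-only control mean in just one of two runs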;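 also: an EC20 dose of acetylcholine follows compound addition during the same imaging run; raw fluorescence intensity difference in instrument units with no normalization to controls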
# M4 ag counter = rat M4 muscarinic agonism, M1 counter-screen. shares compounds with M1 agonist. CHO M4/Gqi5 cells, Fluo-4 calcium fluorescence, agonist mode; actives lie on both sides. fluorescence change (max-min) at 10 µM. actives 9% (n = 1,700);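 active = fluorescence change differing from the plate's solvent-only control wells at 99.7% confidence in both duplicates, whether higher or lower; inconclusive = differs from solvent controls in only one of two duplicates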
# Numbers without * were called inactive; ? = inconclusive; nt = no result given. A selection: hits, their analogues and other compounds. The true share with any hit is near 9.5%.
SMILES,mHtt clearance,M1 antagonist,M1 agonist,HEK293 NFkB inh,D1 mod,Jurkat viability,M1 ag confirm,M4 ag counter
CS(=O)(=O)N(CC(N)=O)c1ccc2c(c1)OCO2,nt,0.054,0.088,9,-0.32,4,nt,nt
CCC(c1nnnn1Cc1ccco1)N(Cc1cc2cc(C)cc(C)c2[nH]c1=O)CC1CCCO1 (centres undefined),nt,0.13,-0.56,18,0.24,0,nt,nt
CC(=O)c1ccc(N2C(=O)C3C(C2=O)C(C(=O)c2ccc(Cl)cc2)N2CCCC32)cc1 (centres undefined),30,-1.4,29*,17,-0.54,2,334*,470*
COC(=O)CSc1cc(SCC(=O)OC)c(C#N)c(SCC(=O)OC)c1,-45,-1.1,9.5*,0,-4.6*,3,-21,-64*
O=C(Nc1ccc(S(=O)(=O)N2CCCCC2)cc1)c1ccncc1,45,-0.55,-2.9*,19,-1.1,14,-22*,-72*
O=C(NCN1C(=O)C2C3C=CC(C3)C2C1=O)OC1CCCCC1 (centres undefined),-31,0.13,-0.38,-8,1,-6,nt,nt
COc1ccc(-c2nc3c(n2O)CCCC3=O)cc1OC,-9,-0.31,-0.047,25,nt,2,nt,nt
Cc1oc(-c2ccccc2)nc1CS(=O)CC(=O)N1CCc2ccccc2C1 (centres undefined),nt,0.28,-0.26,12,0.42,-1,nt,nt
COc1ccc(-n2c(SCC(N)=O)nc3sc4c(c3c2=O)CCN(C)C4)cc1,nt,0.51,-1.1,nt,0.46,nt,nt,nt
O=C(c1ccco1)N1CCC(c2ccccc2)C1 (centres undefined),-5,0.14,-0.0063,-5,0.72,3,nt,nt
Cc1ccc(-c2nc3sc4c(c3c(=O)n2N)CCCC4)cc1,-12,nt,nt,nt,nt,nt,nt,nt
CCS(=O)(=O)N1CCC(C(=O)N2CCc3ccccc3C2)CC1,nt,-0.02,-0.35,18,2.5,5,nt,nt
CC(C)N1CCc2c(sc(NC(=O)c3ccc(S(=O)(=O)N4CCOCC4)cc3)c2C(N)=O)C1,nt,-0.21,8.9*,6,nt,3,13,3.8
O=C(Nc1cnc2ccccc2c1)c1cccc(-n2cnnn2)c1,27,-1,4.4*,-30,-0.77,-8,?,-35
O=C1NC(=S)SC1=C1CCCCCC1,nt,-0.99,-1.4,10,0.81,-3,nt,nt
Cc1ccc(-c2noc(CCC(=O)Nc3cccc(C#N)c3)n2)cc1,nt,-1.2,3.5*,-1,-0.28,4,-9.5,-17
Nc1ccc(Oc2ccc3nc(-c4ccccc4)c(-c4ccc([N+](=O)[O-])cc4)nc3c2)cc1,21,nt,nt,nt,nt,nt,nt,nt
O=C(NCc1ccccc1)N(Cc1nc2ccccc2c(=O)[nH]1)C1CCCC1,-8,-0.3,4.2*,22,nt,6,-12,-17
CC(C)c1ccc(OCc2nc(-c3ccccn3)no2)c(Br)c1,nt,-0.077,-0.59,-40,-2,9,nt,nt
CCOc1ccccc1NC(=O)c1cccc(NC(=O)c2ccco2)c1,nt,-0.68,5.6*,42*,0.73,81*,13,-24
CCCn1c(C2CC(=O)N(c3cc(OC)ccc3OC)C2)nc2ccccc21 (centres undefined),nt,-0.24,3.7*,13,-0.11,-2,-14,-56
Cc1ccccc1OCC(=O)Nc1cccc(NC(=O)c2ccco2)c1,nt,0.54,7*,15,-1.5,-2,?,?
CCS(=O)(=O)n1nc(-c2ccco2)nc1SC,nt,0.0071,0.52,11,nt,nt,nt,nt
CC(C)CN1C(=O)c2ccc(C(=O)Nc3ccncc3)cc2C1=O,nt,-1.1,5.2*,1,-1.8,10,-17,-61
CC(=O)c1c(C)[nH]c(C(=O)OCCCCN2C(=O)c3ccccc3C2=O)c1C,nt,-2.4*,6.4*,31,0.21,67*,0.55,-88*
SMILES,mHtt clearance,M1 antagonist,M1 agonist,HEK293 NFkB inh,D1 mod,Jurkat viability,M1 ag confirm,M4 ag counter
O=C(CSc1nc2ccccc2c(=O)n1CC1CCCO1)NCC1CCCO1 (centres undefined),31,0.53,0.1,19,0.076,0,nt,nt
CC1CCCN(C(=O)CSCC(=O)Nc2nc(-c3cccs3)cs2)C1 (centres undefined),nt,0.16,6.8*,-2,-2.1,-3,-1.2,-35
COc1ccc(CCNC(=O)c2ccc3nc(-c4ccco4)c(-c4ccco4)nc3c2)cc1OC,3,-1,8.5*,16,-1.5,8,-1.9,-19
CCOC(=O)c1oc2cccc(O)c2c1CN(Cc1ccccc1)C(C)=O,-21,0.73,2.6*,10,2,7,?,-44
N#Cc1nc(COc2ccc(F)cc2)oc1N1CCC(Cc2ccccc2)CC1,-55,-0.46,9.3*,3,-0.46,2,16,-49
CC1CCCCN1C(=O)CSCC(=O)Nc1nc(-c2cccs2)cs1 (centres undefined),nt,-0.82,8*,8,nt,6,-14,-55
C=CCOC(=O)C1=C(C)OC(N)=C(C#N)C1c1ccoc1 (centres undefined),17,0.74,21*,nt,nt,nt,12,0.98
Cc1cc(NC(=O)CSc2nnc(-c3ccc4c(c3)OCCO4)o2)no1,nt,nt,nt,-19,-0.23,11,nt,nt
CCc1cc2c(-c3ccccc3)cc(=O)oc2c(CN2CCOCC2)c1O,3,-0.94,15*,-1,2.4,7,42,17
COc1cccc(NC(=O)Nc2cccs2)c1,nt,-1,-2.3,-2,-1.5,1,nt,nt
O=c1cc(N2CCN(Cc3ccccc3)CC2)[nH]c(=O)n1-c1ccc(Br)cc1,-22,nt,nt,nt,nt,nt,nt,nt
CCOC(=O)c1[nH]c(C)c(CN(Cc2ccco2)C(=O)C(F)(F)F)c1C,nt,-0.35,0.7,15,-0.5,8,nt,nt
CCn1c(=O)cc(SCC(=O)N2CCN(c3ccccc3OC)CC2)c2ccccc21,22,0.31,4.5*,17,0.74,-1,?,-30
O=C(COC(=O)Cn1cnc2ccccc21)NCCc1ccccc1,-1,0.56,-0.052,14,0.54,4,nt,nt
CC1(C)CC(=O)c2cc(OCC(=O)NCc3cccnc3)ccc2O1,-50,-0.058,0.68,10,1.5,-2,nt,nt
Cc1ccc(N2C(=O)[C@@H]3[C@H](C2=O)C2CCCN2[C@@H]3C(=O)c2ccccc2)cc1 (some centres undefined),nt,0.66,6.4,nt,nt,nt,nt,nt
COc1ccccc1-c1ccc(=O)n(CC(=O)NC(C)(C)C)n1,-8,0.35,0.71,3,0.32,0,nt,nt
Cc1ccc(-n2c(-c3c(-c4ccccc4)noc3C)n[nH]c2=S)cc1,-30,nt,nt,nt,nt,nt,nt,nt
COc1cc(Cl)c(C)cc1NC(=O)COC(=O)c1cnc(C)cn1,-6,-0.018,0.97,3,1.2,-5,nt,nt
COC(=O)c1c(NC(=O)c2ccoc2C)sc2c1CCC2,46,0.23,2.2*,6,0.024,5,0.42,-44
O=C(Nc1ccccc1)C1CC=CCC1C(=O)OCC1CCCO1 (centres undefined),8,0.54,-0.54,1,-0.74,5,nt,nt
COc1cccc(/C=N/NC(=O)CC(=O)NCCc2ccc(OC)c(OC)c2)c1,-16,nt,nt,nt,nt,nt,nt,nt
